Assay results: ChEMBL document CHEMBL2163192, “N,N-Dimethyl-[9-(arylsulfonyl)-2,3,4,9-tetrahydro-1H-carbazol-3-yl]amines as novel, potent and selective 5-HT₆ receptor antagonists” (Bioorg Med Chem Lett, 2012)
Calls of active or inactive are those of the source. The rule behind the calls is not given here.

Legend:
[1] = biological target: T1, 5-hydroxytryptamine receptor 6 (Homo sapiens, UniProt P50406); assay: Displacement of [3H]LSD from human cloned 5-HT6 receptor expressed in HeLa cells after 1 hr by scintillation counter; assay type: cell-based
[2] = Half life in Wistar rat at 10 mg/kg, po; assay type: ADME, organism-based; parameters: dose 10 mg/kg, route oral; conditions: in vivo
Procedure, shortened: (§1)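 Fasted male Wistar rats, n=3, given 10 mg/kg orally in water for injection (10 mL/kg); plasma Cmax, half-life, Vd and clearance derived, with bioavailability from comparison against the 10 mg/kg iv arm.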

[3] = biological target: CYP3A4 (Homo sapiens, UniProt P08684); assay: Inhibition of human CYP3A4 at 3 uM; assay type: ADME
Procedure, shortened: (§2)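 Isoform-selective inhibition assays using heterologously expressed human CYP enzymes; compounds tested at 3 μM; percent inhibition reported.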

[4] = biological target: CYP2C19 (Homo sapiens, UniProt P33261); assay: Inhibition of human CYP2C19 at 3 uM; assay type: ADME; procedure, shortened: as §2
[5] = biological target: T2, Alpha-1B adrenergic receptor (Homo sapiens) (UniProt P35368); assay: Inhibition of alpha1B adrenergic receptor at 1 uM
T2 sequence (whole entry): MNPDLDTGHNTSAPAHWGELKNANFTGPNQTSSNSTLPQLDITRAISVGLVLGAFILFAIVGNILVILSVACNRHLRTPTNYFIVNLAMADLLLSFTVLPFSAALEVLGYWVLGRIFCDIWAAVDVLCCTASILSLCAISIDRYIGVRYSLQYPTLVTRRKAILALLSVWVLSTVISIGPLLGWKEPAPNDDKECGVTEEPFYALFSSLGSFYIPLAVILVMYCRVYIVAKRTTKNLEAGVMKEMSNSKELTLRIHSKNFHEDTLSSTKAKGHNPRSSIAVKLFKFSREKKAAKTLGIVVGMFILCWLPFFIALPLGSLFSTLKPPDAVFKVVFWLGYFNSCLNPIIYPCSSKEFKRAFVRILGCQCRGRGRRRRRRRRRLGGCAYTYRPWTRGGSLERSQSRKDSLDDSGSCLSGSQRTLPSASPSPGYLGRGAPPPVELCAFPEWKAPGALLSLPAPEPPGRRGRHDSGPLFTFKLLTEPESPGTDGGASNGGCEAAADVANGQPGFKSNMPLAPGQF
Procedure, shortened: (§3)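 In-house selectivity panel of related receptors and transporters; each compound tested at 1 μM and 10 μM; percent inhibition determined in duplicate and the mean of the two reported.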

[6] = AUC in Wistar rat at 10 mg/kg, po; assay type: ADME, organism-based; parameters: dose 10 mg/kg, route oral; conditions: plasma
Procedure, shortened: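 Fasted male Wistar rats (n = 3) received a single oral dose of 10 mg/kg in water for injection. AUC is given in ng.hr/mL as part of a pharmacokinetic profile that also includes Cmax, t1/2, Vd and clearance, and uses an i.v. 10 mg/kg arm to derive oral bioavailability.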

[7] = Oral bioavailability in Wistar rat at 10 mg/kg; assay type: ADME, organism-based; conditions: in vivo; procedure, shortened: as §1
[8] = biological target: Sodium-dependent serotonin transporter (Homo sapiens) (UniProt P31645); assay: Inhibition of SERT at 1 uM; procedure, shortened: as §3
[9] = biological target: Histamine H3 receptor (Homo sapiens) (UniProt Q9Y5N1); assay: Inhibition of histamine H3 receptor at 10 uM; procedure, shortened: as §3
[10] = Cmax in Wistar rat at 10 mg/kg, iv; assay type: ADME, organism-based; parameters: dose 10 mg/kg, route intravenous; conditions: in vivo
Procedure, shortened: (§4)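 Fasted male Wistar rats, n=3, single 10 mg/kg intravenous dose in water for injection (2 mL/kg); plasma concentration–time profile used for Cmax, AUC, half-life, Vd and clearance.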

[11] = AUC in Wistar rat at 10 mg/kg, iv; assay type: ADME, organism-based; parameters: dose 10 mg/kg, route intravenous; conditions: plasma; procedure, shortened: as §4
[12] = biological target: 5-hydroxytryptamine receptor 2A (Homo sapiens) (UniProt P28223); assay: Inhibition of 5-HT2A receptor at 10 uM; procedure, shortened: as §3
[13] = biological target: T3, 5-hydroxytryptamine receptor 1A (Homo sapiens) (UniProt P08908); assay: Inhibition of 5-HT1A receptor at 1 uM; procedure, shortened: as §3
T3 sequence (whole entry): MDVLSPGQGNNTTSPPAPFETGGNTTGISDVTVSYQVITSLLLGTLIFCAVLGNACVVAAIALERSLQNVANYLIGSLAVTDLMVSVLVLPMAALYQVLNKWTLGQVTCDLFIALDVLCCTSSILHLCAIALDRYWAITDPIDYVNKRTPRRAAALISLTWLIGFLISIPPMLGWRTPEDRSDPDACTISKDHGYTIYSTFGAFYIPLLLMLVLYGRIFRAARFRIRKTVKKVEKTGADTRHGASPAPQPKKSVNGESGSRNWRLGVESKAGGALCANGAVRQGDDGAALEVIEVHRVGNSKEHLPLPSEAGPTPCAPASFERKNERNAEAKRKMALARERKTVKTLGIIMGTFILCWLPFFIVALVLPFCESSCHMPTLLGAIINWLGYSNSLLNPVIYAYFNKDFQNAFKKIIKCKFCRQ

[14] = biological target: Sodium-dependent dopamine transporter (Homo sapiens) (UniProt Q01959); assay: Inhibition of DAT at 1 uM; procedure, shortened: as §3
[15] = test system: Rattus norvegicus; assay: Volume of distribution in Wistar rat at 10 mg/kg, po; assay type: ADME, organism-based; parameters: dose 10 mg/kg, route oral; conditions: in vivo; procedure, shortened: as §1
[16] = biological target: Sodium-dependent serotonin transporter (Homo sapiens) (UniProt P31645); assay: Inhibition of SERT at 10 uM; procedure, shortened: as §3
[17] = biological target: 5-hydroxytryptamine receptor 2A (Homo sapiens) (UniProt P28223); assay: Inhibition of 5-HT2A receptor at 1 uM; procedure, shortened: as §3
[18] = Clearance in Wistar rat at 10 mg/kg, iv; assay type: ADME, organism-based; parameters: dose 10 mg/kg, route intravenous; conditions: in vivo; procedure, shortened: as §4
[19] = Drug metabolism in human liver microsomes; assay type: ADME, Microsome; conditions: read-out: Drug metabolism
[20] = biological target: Sodium-dependent dopamine transporter (Homo sapiens) (UniProt Q01959); assay: Inhibition of DAT at 10 uM; procedure, shortened: as §3
[21] = biological target: D(2) dopamine receptor (Homo sapiens) (UniProt P14416); assay: Inhibition of dopamine D2 receptor at 1 uM; procedure, shortened: as §3
[22] = biological target: Histamine H4 receptor (Homo sapiens) (UniProt Q9H3N8); assay: Inhibition of histamine H4 receptor at 10 uM; procedure, shortened: as §3
[23] = Volume of distribution in Wistar rat at 10 mg/kg, iv; assay type: ADME, organism-based; parameters: dose 10 mg/kg, route intravenous; conditions: in vivo; procedure, shortened: as §4
[24] = biological target: T1, 5-hydroxytryptamine receptor 6; assay: Antagonist activity at human recombinant 5-HT6 receptor expressed in CHO cells assessed as inhibition of 5-HT-stimulated cAMP accumulation after 4 hrs by luciferase reporter gene assay; assay type: functional, cell-based
Procedure, shortened: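 Cell-based, non-radioactive reporter gene assay measuring antagonism of 5-HT-stimulated cAMP formation at human 5-HT6 receptor; IC50 and Kb values determined in duplicate.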

[25] = biological target: D(2) dopamine receptor (Homo sapiens) (UniProt P14416); assay: Inhibition of dopamine D2 receptor at 10 uM; procedure, shortened: as §3
[26] = biological target: T3, 5-hydroxytryptamine receptor 1A (Homo sapiens); assay: Inhibition of 5-HT1A receptor at 10 uM; procedure, shortened: as §3
[27] = biological target: CYP2D6 (Homo sapiens, UniProt P10635); assay: Inhibition of human CYP2D6 at 3 uM; assay type: ADME; procedure, shortened: as §2
[28] = Clearance in Wistar rat at 10 mg/kg, po; assay type: ADME, organism-based; parameters: dose 10 mg/kg, route oral; conditions: in vivo; procedure, shortened: as §1
[29] = biological target: T2, Alpha-1B adrenergic receptor (Homo sapiens); assay: Inhibition of alpha1B adrenergic receptor at 10 uM; procedure, shortened: as §3
[30] = Half life in Wistar rat at 10 mg/kg, iv; assay type: ADME, organism-based; parameters: dose 10 mg/kg, route intravenous; conditions: in vivo; procedure, shortened: as §4
[31] = test system: Rattus norvegicus; assay: Cognitive enhancing effect in Wistar rat assessed as increase in time send on novel object at 1 to 10 mg/kg, po after 60 mins by novel object recognition test; assay type: functional, organism-based
Procedure, shortened: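 Novel object recognition in rats with 24-h delay procedure; 1, 3 and 10 mg/kg given orally in water for injection (2 mL/kg) 60 min before test; time exploring novel versus familiar object compared by paired t test, n = 8–10/group.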

[32] = Drug metabolism in rat liver microsomes; assay type: ADME, Microsome; conditions: read-out: Drug metabolism
[33] = Ratio of drug level in brain to plasma in Wistar rat at 10 mg/kg, po; assay type: ADME, organism-based; parameters: dose 10 mg/kg, route oral; conditions: read-out: BPR
[34] = biological target: Histamine H4 receptor (Homo sapiens) (UniProt Q9H3N8); assay: Inhibition of histamine H4 receptor at 1 uM; procedure, shortened: as §3
[35] = biological target: Histamine H3 receptor (Homo sapiens) (UniProt Q9Y5N1); assay: Inhibition of histamine H3 receptor at 1 uM; procedure, shortened: as §3
[36] = Cmax in Wistar rat at 10 mg/kg, po; assay type: ADME, organism-based; parameters: dose 10 mg/kg, route oral; conditions: in vivo; procedure, shortened: as §1

T1 sequence (P50406 whole entry): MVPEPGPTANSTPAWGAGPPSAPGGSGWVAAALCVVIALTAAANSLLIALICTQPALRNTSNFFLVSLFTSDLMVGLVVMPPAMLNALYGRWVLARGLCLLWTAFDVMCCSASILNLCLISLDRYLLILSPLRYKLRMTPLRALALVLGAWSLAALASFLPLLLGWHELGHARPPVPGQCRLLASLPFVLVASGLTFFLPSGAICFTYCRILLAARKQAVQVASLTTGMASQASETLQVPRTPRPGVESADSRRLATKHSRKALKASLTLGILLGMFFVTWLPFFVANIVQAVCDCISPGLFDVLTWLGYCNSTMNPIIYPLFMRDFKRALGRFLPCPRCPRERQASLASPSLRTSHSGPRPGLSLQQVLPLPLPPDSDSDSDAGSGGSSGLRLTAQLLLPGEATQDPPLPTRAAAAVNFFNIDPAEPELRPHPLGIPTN
Histamine H4 receptor (Homo sapiens), sequence (Q9H3N8 whole entry): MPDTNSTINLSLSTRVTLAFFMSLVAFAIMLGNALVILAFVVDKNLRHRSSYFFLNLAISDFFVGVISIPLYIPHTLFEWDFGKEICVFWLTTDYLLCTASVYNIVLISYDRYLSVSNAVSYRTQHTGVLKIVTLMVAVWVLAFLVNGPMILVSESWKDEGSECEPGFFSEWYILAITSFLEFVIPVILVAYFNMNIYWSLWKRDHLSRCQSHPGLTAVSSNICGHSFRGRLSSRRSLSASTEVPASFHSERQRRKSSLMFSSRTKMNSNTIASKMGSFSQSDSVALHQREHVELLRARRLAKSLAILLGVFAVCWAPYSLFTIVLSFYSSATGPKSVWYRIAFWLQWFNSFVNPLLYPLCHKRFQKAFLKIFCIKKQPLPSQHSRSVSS
D(2) dopamine receptor (Homo sapiens), sequence (P14416 whole entry): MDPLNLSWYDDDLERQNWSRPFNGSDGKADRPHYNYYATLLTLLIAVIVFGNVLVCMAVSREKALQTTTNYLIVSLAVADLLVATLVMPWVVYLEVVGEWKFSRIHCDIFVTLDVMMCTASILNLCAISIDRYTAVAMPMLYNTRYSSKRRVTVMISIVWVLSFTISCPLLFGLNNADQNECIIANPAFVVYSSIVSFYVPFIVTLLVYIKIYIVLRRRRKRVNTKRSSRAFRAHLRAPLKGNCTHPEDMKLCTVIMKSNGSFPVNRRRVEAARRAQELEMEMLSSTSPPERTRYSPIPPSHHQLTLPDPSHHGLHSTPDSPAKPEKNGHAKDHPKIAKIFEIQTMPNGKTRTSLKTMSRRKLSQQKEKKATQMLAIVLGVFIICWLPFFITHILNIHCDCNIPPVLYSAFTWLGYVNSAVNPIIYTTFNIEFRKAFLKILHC
Sodium-dependent dopamine transporter (Homo sapiens), sequence (Q01959 whole entry): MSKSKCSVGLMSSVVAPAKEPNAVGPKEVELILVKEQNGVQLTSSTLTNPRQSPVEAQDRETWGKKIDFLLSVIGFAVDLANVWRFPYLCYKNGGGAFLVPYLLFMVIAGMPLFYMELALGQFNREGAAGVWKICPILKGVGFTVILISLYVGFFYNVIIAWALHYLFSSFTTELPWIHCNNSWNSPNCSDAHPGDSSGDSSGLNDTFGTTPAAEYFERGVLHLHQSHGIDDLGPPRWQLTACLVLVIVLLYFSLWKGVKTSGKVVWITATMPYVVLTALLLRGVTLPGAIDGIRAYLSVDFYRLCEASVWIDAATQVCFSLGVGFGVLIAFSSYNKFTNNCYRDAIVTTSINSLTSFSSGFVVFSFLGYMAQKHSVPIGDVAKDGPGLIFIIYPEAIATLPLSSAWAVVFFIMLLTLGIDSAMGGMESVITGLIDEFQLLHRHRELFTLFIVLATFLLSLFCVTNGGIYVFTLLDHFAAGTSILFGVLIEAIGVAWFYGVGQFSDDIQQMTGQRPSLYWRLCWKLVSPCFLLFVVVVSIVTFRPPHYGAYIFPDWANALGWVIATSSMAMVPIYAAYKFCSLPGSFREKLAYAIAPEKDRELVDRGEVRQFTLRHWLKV
Histamine H3 receptor (Homo sapiens), sequence (Q9Y5N1 whole entry): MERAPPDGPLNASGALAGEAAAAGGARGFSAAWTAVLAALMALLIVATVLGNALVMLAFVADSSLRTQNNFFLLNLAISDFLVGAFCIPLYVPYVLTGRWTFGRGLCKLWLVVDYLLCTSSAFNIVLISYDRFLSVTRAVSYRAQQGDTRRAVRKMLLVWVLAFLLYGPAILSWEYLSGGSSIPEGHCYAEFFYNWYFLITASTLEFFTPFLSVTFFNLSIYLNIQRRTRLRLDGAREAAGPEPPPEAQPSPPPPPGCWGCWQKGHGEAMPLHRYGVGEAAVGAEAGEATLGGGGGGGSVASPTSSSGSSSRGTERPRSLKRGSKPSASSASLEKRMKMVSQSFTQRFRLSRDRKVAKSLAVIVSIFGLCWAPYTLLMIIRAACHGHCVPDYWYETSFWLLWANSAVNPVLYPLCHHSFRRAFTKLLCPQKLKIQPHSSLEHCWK
5-hydroxytryptamine receptor 2A (Homo sapiens), sequence (P28223 whole entry): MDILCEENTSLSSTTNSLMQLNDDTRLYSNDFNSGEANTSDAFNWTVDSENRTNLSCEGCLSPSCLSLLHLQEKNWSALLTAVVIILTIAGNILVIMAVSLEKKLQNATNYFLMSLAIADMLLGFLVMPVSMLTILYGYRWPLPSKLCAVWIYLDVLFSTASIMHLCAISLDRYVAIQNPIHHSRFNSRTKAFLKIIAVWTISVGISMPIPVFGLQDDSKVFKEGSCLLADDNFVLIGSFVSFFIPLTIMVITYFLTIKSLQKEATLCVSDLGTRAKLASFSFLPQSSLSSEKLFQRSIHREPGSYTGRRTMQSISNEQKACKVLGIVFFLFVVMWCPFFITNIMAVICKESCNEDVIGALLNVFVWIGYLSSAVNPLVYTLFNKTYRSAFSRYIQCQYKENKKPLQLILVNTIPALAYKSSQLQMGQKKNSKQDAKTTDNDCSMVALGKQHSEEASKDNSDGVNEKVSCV
Sodium-dependent serotonin transporter (Homo sapiens), sequence (P31645 whole entry, looked up): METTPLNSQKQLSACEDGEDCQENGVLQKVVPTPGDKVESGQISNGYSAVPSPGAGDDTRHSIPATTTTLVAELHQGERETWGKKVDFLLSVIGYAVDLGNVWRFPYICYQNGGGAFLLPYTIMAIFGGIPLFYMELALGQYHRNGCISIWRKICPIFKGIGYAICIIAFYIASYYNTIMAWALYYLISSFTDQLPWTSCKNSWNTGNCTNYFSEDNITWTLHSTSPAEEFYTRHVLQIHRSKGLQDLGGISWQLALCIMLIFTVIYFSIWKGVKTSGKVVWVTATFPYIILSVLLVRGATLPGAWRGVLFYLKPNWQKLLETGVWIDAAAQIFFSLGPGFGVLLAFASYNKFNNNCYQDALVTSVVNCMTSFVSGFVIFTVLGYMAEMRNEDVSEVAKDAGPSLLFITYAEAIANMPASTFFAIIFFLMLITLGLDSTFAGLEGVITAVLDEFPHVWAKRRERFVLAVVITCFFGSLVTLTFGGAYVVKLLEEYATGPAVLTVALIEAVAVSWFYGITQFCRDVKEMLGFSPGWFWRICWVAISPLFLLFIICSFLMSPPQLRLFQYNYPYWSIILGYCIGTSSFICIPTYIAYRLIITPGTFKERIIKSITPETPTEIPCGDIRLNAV
CYP3A4, sequence (P08684 whole entry, canonical isoform): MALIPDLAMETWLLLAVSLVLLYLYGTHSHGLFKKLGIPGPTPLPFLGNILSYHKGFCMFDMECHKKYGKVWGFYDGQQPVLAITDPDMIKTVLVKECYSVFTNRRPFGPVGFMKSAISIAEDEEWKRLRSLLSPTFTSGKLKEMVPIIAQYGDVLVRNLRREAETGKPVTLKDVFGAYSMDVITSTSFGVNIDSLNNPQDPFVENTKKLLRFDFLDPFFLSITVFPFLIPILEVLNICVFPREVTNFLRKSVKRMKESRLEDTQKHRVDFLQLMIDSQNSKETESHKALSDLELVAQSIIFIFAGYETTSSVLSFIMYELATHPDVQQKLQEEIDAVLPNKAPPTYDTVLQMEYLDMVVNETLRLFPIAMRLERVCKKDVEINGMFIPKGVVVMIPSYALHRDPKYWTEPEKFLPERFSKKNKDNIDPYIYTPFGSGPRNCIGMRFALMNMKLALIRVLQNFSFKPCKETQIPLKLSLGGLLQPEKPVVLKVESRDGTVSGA
CYP2D6, sequence (P10635 whole entry): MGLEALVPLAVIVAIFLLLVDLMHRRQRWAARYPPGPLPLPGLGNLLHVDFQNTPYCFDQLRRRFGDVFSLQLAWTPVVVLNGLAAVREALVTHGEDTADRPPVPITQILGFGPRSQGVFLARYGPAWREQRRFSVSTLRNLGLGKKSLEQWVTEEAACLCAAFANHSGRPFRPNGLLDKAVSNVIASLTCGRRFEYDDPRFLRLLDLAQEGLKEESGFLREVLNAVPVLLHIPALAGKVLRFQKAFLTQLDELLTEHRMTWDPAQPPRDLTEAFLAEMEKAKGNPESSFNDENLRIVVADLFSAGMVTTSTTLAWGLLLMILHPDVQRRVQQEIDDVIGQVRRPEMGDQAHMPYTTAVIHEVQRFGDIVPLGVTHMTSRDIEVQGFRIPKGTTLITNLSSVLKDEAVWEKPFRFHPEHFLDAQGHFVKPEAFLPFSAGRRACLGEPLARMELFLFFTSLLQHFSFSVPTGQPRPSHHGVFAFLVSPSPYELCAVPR
CYP2C19, sequence (P33261 whole entry): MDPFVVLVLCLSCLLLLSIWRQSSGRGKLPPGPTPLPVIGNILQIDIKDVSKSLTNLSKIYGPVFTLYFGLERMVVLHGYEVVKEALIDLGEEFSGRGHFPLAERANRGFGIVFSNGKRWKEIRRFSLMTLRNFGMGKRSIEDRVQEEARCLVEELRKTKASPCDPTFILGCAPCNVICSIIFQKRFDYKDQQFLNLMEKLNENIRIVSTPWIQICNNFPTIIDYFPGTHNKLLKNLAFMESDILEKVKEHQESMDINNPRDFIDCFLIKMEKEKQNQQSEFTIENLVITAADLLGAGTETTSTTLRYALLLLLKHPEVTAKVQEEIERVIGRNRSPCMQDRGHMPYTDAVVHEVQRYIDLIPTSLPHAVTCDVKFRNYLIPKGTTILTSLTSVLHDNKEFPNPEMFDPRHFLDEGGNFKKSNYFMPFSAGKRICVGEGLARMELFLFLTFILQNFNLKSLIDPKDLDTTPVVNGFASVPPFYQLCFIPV

NC1CCc2[nH]c3ccc(S(=O)(=O)c4ccccc4)cc3c2C1 (configuration not stated) gave a Ki [1] of 58 nM.
In the case of COc1ccc2c(c1)c1c(n2S(=O)(=O)c2ccccc2)CCC(N(C)C)C1 (racemic), the half-life [2] is reported as 7.67 h, the inhibition at 3 µM [3] is reported as 10% and the inhibition at 3 µM [4] is reported as 50%. The inhibition [5] was 5.21%, the AUC [6] was 544 ng·h/mL and the bioavailability [7] was 26%. The inhibition [8] was 2.52%, the inhibition [9] was 32.7% and the Cmax [10] was 928 ng/mL. For the same molecule, the AUC [11] was 2120 ng·h/mL, the inhibition [12] was 46.7% and the inhibition [13] was 28.3%. It also gave an inhibition [14] of 1.48%, a Vd [15] of 21.95 L/kg and an inhibition [16] of 3.35%. The inhibition [17] was 8.15%, the clearance [18] was 73.8 mL/min/kg and the metabolised [19] was 49%. The inhibition [20] was 6.23%, the inhibition [21] was 11% and the inhibition [22] was 13.9%. For the same molecule, the Vd [23] was 24.3 L/kg, the IC50 [24] was 457 nM and the Kb [24] was 4.7 nM. It also gave an inhibition [25] of 51.3%, an inhibition [26] of 43.1% and an inhibition at 3 µM [27] of 50%. For the same molecule, the CL/F [28] was 331 mL/min/kg, the inhibition [29] was 5.26% and the half-life [30] was 3.86 h. For the same molecule, the Activity [31] was “Active”, the metabolised [32] was 74% and the Kp [33] was 7.6. It also gave an inhibition [34] of 0%, an inhibition [35] of 22.8% and a Cmax [36] of 90 ng/mL.
